Measured values of several laboratories.
Values after ≈ are worked out from the molar mass of the structure shown.
Cell line: MDA-MB-231
Read-out: cell growth or viability

`COc1ccc2/c(=N/c3ccccc3NC(=O)[C@H](C)N)cc(-c3ccc4c(c3)OCCO4)oc2c1` has an inhibition of 13.8% (CCK-8; 1 µM).
With `CNC(=O)c1cc(Oc2ccc(NC(=O)Nc3ccc(Cl)c(C(F)(F)F)c3)cc2)ccn1` the viability was 24.3% (MTT; 25 µM; 24 h).
The inhibition of `COc1ccc2/c(=N/c3ccccc3NC(=O)[C@@H](N)C(C)(C)C)cc(-c3ccc4c(c3)OCO4)oc2c1` is reported as 7.49% (CCK-8; 1 µM).
`Cc1ccc(C=NNC(=O)C2CC(=O)N(c3ccc(F)cc3F)C2)cc1` (centres unmarked) gave an EC50 of 22.8 µM (MTT; 72 h).
`COc1ccc(-c2nn(-c3ccccc3)cc2C=Nc2c(N)nc(S)nc2O)cc1` gave a CC50 of over 20 µM (48 h).
The EC50 of `O=C(NN=Cc1ccc(Cl)cc1)C1CC(=O)N(c2ccc(F)cc2F)C1` (centres unmarked) is reported as 29.9 µM (MTT; 72 h).
`O=C(Nc1ccc(Cl)cc1)Nc1ccc(Oc2nc3ccccc3n3cnnc23)cc1` gave a viability of 100% (MTT; 3.125 µM; 24 h).
The IC50 of `COc1cccc2c1C(=O)c1c(O)c3c(c(O)c1C2=O)C[C@@](O)(C(=O)CO)C[C@@H]3O[C@H]1C[C@H](N)[C@H](O)[C@H](C)O1` is reported as 7.19 µg/mL (≈ 13.2 µM) (MTT; 24 h).
For `COCCC(=O)Nc1ccccc1/N=c1\cc(-c2ccc3c(c2)OCO3)oc2ccccc12`, the inhibition was 8.73% (CCK-8; 1 µM).
The EC50 of `CCN(N=Cc1ccc(Br)cc1)C(=O)C1CC(=O)N(c2ccc(F)cc2F)C1` (centres unmarked) is reported as 32.9 µM (MTT; 72 h).
`O=C(Nc1ccc(Oc2nc3ccccc3n3cnnc23)cc1)Nc1cccc(Cl)c1` gave a viability of 100% (MTT; 3.125 µM; 24 h).
The inhibition of `NCCC(=O)Nc1ccccc1/N=c1\cc(-c2ccc3nc(N)oc3c2)oc2ccccc12` is reported as 68.6% (CCK-8; 1 µM).
The viability of `O=C(Nc1ccccc1)Nc1ccc(Oc2nc3ccccc3n3cnnc23)cc1` is reported as 59.2% (MTT; 50 µM; 24 h).
For `Nc1nc(S)nc(O)c1N=Cc1cn(-c2ccccc2)nc1-c1ccc(Cl)cc1`, the CC50 was 18.4 µM (48 h).
